Test results from ChEMBL document CHEMBL1137781, “Synthesis and preclinical evaluation of novel PET probes for P-glycoprotein function and expression” (J Med Chem, 2009).

Experiments:
[1] = Biodistribution in 15 mg/kg unlabeled 6,7-dimethoxy-2-(3-(5-methoxy-3,4-dihydronaphthalen-1(2H)-ylidene)propyl)-1,2,3,4-tetrahydroisoquinoline pretreated Wistar rat trachea at 13+/-2 MBq, iv after 80 mins; type: ADME, organism-based; set-up: dose 15 mg/kg, route intravenous; conditions: in vivo
In short: (§1)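 Male Wistar rats given saline or unlabeled compound via tail vein: 15 mg/kg, dissolved at 10 mg/mL in saline with 35% ethanol. [11C] tracer (8-15 MBq) then given via penile vein. After microPET scanning the anesthetized rats were killed. Tissues were excised and weighed, and blood was spun for plasma and cell fraction. γ counting with decay correction. Results as SUV (tissue MBq/g × body weight/injected dose).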

Striatum [2] = assay: Biodistribution in Wistar rat striatum at 11+/-2 MBq, iv after 80 mins; type: ADME, organism-based; conditions: in vivo
Brain = assay: Biodistribution in 15 mg/kg unlabeled 6,7-dimethoxy-2-(3-(5-methoxy-3,4-dihydronaphthalen-1(2H)-ylidene)propyl)-1,2,3,4-tetrahydroisoquinoline pretreated Wistar rat brain at 13+/-2 MBq, iv after 56 mins; type: ADME, organism-based; set-up: dose 15 mg/kg, route intravenous; conditions: in vivo
In short: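 Male Wistar rats given saline or unlabeled compound (15 mg/kg, 10 mg/mL in saline with 35% ethanol) via tail vein. [11C] tracer then given via penile vein. Dynamic microPET under anesthesia, with a 3D ROI drawn over the whole brain. SUV taken from the time-activity curve (frames 4×60 s, 3×120 s, 4×300 s, 3×600 s), assuming a density of 1 g/mL. Mean ± SEM.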

[3] = Biodistribution in 15 mg/kg unlabeled 6,7-dimethoxy-2-(3-(5-methoxy-3,4-dihydronaphthalen-1(2H)-ylidene)propyl)-1,2,3,4-tetrahydroisoquinoline pretreated Wistar rat parietal/temporal/occipital cortex at 13+/-2 MBq, iv after 80 mins; type: ADME, organism-based; set-up: dose 15 mg/kg, route intravenous; conditions: in vivo; in short: as §1
Liver [4] = assay: Biodistribution in 15 mg/kg unlabeled 6,7-dimethoxy-2-(3-(5-methoxy-3,4-dihydronaphthalen-1(2H)-ylidene)propyl)-1,2,3,4-tetrahydroisoquinoline pretreated Wistar rat liver at 13+/-2 MBq, iv after 80 mins; type: ADME, organism-based; set-up: dose 15 mg/kg, route intravenous; conditions: in vivo; in short: as §1
Pancreas [5] = assay: Biodistribution in Wistar rat pancreas at 11+/-2 MBq, iv after 80 mins; type: ADME, organism-based; conditions: in vivo
In short: (§2)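 Male Wistar rats (12 h light/dark, chow ad libitum) were fitted with a femoral arterial cannula under isoflurane. They were pretreated via tail vein with saline, cyclosporin A (50 mg/kg), or nonradioactive tracer compound (15 mg/kg; 10 mg/mL in saline with 35% ethanol). The 11C tracer was then given via penile vein, followed by 76 min microPET. Animals were then terminated; excised tissues were weighed and gamma-counted with decay correction. Values are SUVs (tissue MBq/g × body weight g / injected MBq).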

Spleen = assay: Biodistribution in Wistar rat spleen at 11+/-2 MBq, iv after 80 mins; type: ADME, organism-based; conditions: in vivo
Liver [6] = assay: Biodistribution in Wistar rat liver at 11+/-2 MBq, iv after 80 mins; type: ADME, organism-based; conditions: in vivo; in short: as §2
Plasma [7] = assay: Biodistribution in Wistar rat plasma at 11+/-2 MBq, iv after 60 mins; type: ADME, organism-based; conditions: in vivo, 1 h
In short: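 Male Wistar rats under isoflurane with a femoral arterial cannula; saline pretreatment via tail vein. Carbon-11 tracer (8–15 MBq, diluted in saline) injected into the penile vein during microPET. 14 arterial samples were drawn from 15 s to 60 min, plasma was separated by centrifugation, and radioactivity was gamma-counted. Results are given as SUV (tissue MBq/g × body weight/injected dose).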

[8] = Biodistribution in 15 mg/kg unlabeled 6,7-dimethoxy-2-(3-(5-methoxy-3,4-dihydronaphthalen-1(2H)-ylidene)propyl)-1,2,3,4-tetrahydroisoquinoline pretreated Wistar rat amygdala at 13+/-2 MBq, iv after 80 mins; type: ADME, organism-based; set-up: dose 15 mg/kg, route intravenous; conditions: in vivo; in short: as §1
[9] = Biodistribution in 15 mg/kg unlabeled 6,7-dimethoxy-2-(3-(5-methoxy-3,4-dihydronaphthalen-1(2H)-ylidene)propyl)-1,2,3,4-tetrahydroisoquinoline pretreated Wistar rat entorhinal cortex at 13+/-2 MBq, iv after 80 mins; type: ADME, organism-based; set-up: dose 15 mg/kg, route intravenous; conditions: in vivo; in short: as §1
Striatum [10] = assay: Biodistribution in 15 mg/kg unlabeled 6,7-dimethoxy-2-(3-(5-methoxy-3,4-dihydronaphthalen-1(2H)-ylidene)propyl)-1,2,3,4-tetrahydroisoquinoline pretreated Wistar rat striatum at 13+/-2 MBq, iv after 80 mins; type: ADME, organism-based; set-up: dose 15 mg/kg, route intravenous; conditions: in vivo; in short: as §1
[11] = Biodistribution in 15 mg/kg unlabeled 6,7-dimethoxy-2-(3-(5-methoxy-3,4-dihydronaphthalen-1(2H)-ylidene)propyl)-1,2,3,4-tetrahydroisoquinoline pretreated Wistar rat red blood cells at 13+/-2 MBq, iv after 80 mins; type: ADME, organism-based, Erythrocyte; set-up: dose 15 mg/kg, route intravenous; conditions: in vivo; in short: as §1
[12] = Biodistribution in Wistar rat fat at 11+/-2 MBq, iv after 80 mins; type: ADME, organism-based, Adipose tissue; conditions: in vivo; in short: as §2
Kidney = assay: Biodistribution in 15 mg/kg unlabeled 6,7-dimethoxy-2-(3-(5-methoxy-3,4-dihydronaphthalen-1(2H)-ylidene)propyl)-1,2,3,4-tetrahydroisoquinoline pretreated Wistar rat kidney at 13+/-2 MBq, iv after 80 mins; type: ADME, organism-based; set-up: dose 15 mg/kg, route intravenous; conditions: in vivo; in short: as §1
Colon = assay: Biodistribution in Wistar rat colon at 11+/-2 MBq, iv after 80 mins; type: ADME, organism-based; conditions: in vivo; in short: as §2
Bone = assay: Biodistribution in Wistar rat bone at 11+/-2 MBq, iv after 80 mins; type: ADME, organism-based, Bone element; conditions: in vivo
Heart = assay: Biodistribution in 15 mg/kg unlabeled 6,7-dimethoxy-2-(3-(5-methoxy-3,4-dihydronaphthalen-1(2H)-ylidene)propyl)-1,2,3,4-tetrahydroisoquinoline pretreated Wistar rat heart at 13+/-2 MBq, iv after 80 mins; type: ADME, organism-based; set-up: dose 15 mg/kg, route intravenous; conditions: in vivo; in short: as §1
Duodenum = assay: Biodistribution in 15 mg/kg unlabeled 6,7-dimethoxy-2-(3-(5-methoxy-3,4-dihydronaphthalen-1(2H)-ylidene)propyl)-1,2,3,4-tetrahydroisoquinoline pretreated Wistar rat duodenum at 13+/-2 MBq, iv after 80 mins; type: ADME, organism-based; set-up: dose 15 mg/kg, route intravenous; conditions: in vivo; in short: as §1
[13] = Biodistribution in Wistar rat trachea at 11+/-2 MBq, iv after 80 mins; type: ADME, organism-based; conditions: in vivo
[14] = Biodistribution in 15 mg/kg unlabeled 6,7-dimethoxy-2-(3-(5-methoxy-3,4-dihydronaphthalen-1(2H)-ylidene)propyl)-1,2,3,4-tetrahydroisoquinoline pretreated Wistar rat medulla at 13+/-2 MBq, iv after 80 mins; type: ADME, organism-based, Medulla of organ; set-up: dose 15 mg/kg, route intravenous; conditions: in vivo; in short: as §1
[15] = Biodistribution in Wistar rat amygdala at 11+/-2 MBq, iv after 80 mins; type: ADME, organism-based; conditions: in vivo
[16] = Biodistribution in Wistar rat frontal cortex at 11+/-2 MBq, iv after 80 mins; type: ADME, organism-based; conditions: in vivo; in short: as §2
Hippocampus = assay: Biodistribution in Wistar rat hippocampus at 11+/-2 MBq, iv after 80 mins; type: ADME, organism-based; conditions: in vivo; in short: as §2
Plasma [17] = assay: Biodistribution in Wistar rat plasma at 11+/-2 MBq, iv after 80 mins; type: ADME, organism-based; conditions: in vivo
In short: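 Male Wistar rats under isoflurane with saline pretreatment via tail vein. Carbon-11 tracer (8–15 MBq, saline-diluted) was given via the penile vein. After the 76 min microPET list-mode scan, the anesthetized animals were killed and blood collected. Plasma was separated by centrifugation (5 min, 1000g), weighed, and gamma-counted with decay correction. Results are given as SUV (tissue MBq/g × body weight/injected dose).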

[18] = Biodistribution in Wistar rat cingulate cortex at 11+/-2 MBq, iv after 80 mins; type: ADME, organism-based; conditions: in vivo
Muscle tissue = assay: Biodistribution in Wistar rat muscle at 11+/-2 MBq, iv after 80 mins; type: ADME, organism-based; conditions: in vivo; in short: as §2
Pancreas [19] = assay: Biodistribution in 15 mg/kg unlabeled 6,7-dimethoxy-2-(3-(5-methoxy-3,4-dihydronaphthalen-1(2H)-ylidene)propyl)-1,2,3,4-tetrahydroisoquinoline pretreated Wistar rat pancreas at 13+/-2 MBq, iv after 80 mins; type: ADME, organism-based; set-up: dose 15 mg/kg, route intravenous; conditions: in vivo; in short: as §1
Cerebellum = assay: Biodistribution in Wistar rat cerebellum at 11+/-2 MBq, iv after 80 mins; type: ADME, organism-based; conditions: in vivo

SUV [1]: 0.82
SUV (Striatum [2]): 0.46
SUV (Brain): 0.68
SUV [3]: 0.43
SUV (Liver [4]): 2.34
SUV (Pancreas [5]): 4.02
SUV (Spleen): 2.66
SUV (Liver [6]): 1.75
SUV (Plasma [7]): 0.49
SUV [8]: 0.44
SUV [9]: 0.49
SUV (Striatum [10]): 0.4
SUV [11]: 0.3
SUV [12]: 0.35
SUV (Kidney): 1.3
SUV (Colon): 1.85
SUV (Bone): 0.78
SUV (Heart): 0.68
SUV (Duodenum): 1.01
SUV [13]: 1.25
SUV [14]: 0.46
SUV [15]: 0.65
SUV [16]: 0.65
SUV (Hippocampus): 0.45
SUV (Plasma [17]): 0.49
SUV [18]: 0.7
SUV (Muscle tissue): 0.52
SUV (Pancreas [19]): 2.73
SUV (Cerebellum): 0.79
SMILES: COc1cc2c(cc1OC)CN(CC/C=C1\CCCc3c(O[11CH3])cccc31)CC2
